# Assay outcomes deposited in PubChem by Broad Institute.
# Shown are actives, neighbours in structure and some others; about 1.6% of the full set was active somewhere.
# PvdQ inh – P. aeruginosa PvdQ acylase inhibitors, primary screen, biochemical, fluorescence, plate reader and imaging, single point; AID 488965, 2010; purified PvdQ acylase; PvdQ acylase [Pseudomonas aeruginosa LESB58]; inhibition, % at 10 µM; 340,000 compounds, 0.063% hits; in the data active = inhibition above about 30%, passing the limit was not always enough
# RAD54 branch – inhibitors of human RAD54 branch migration, primary screen, biochemical, fluorescence, single point. inhibition, % at 10.4 µM. AID 602329, 2012. 360,000 compounds, 0.14% hits. RAD54 Holliday junction branch migration, FAM/BHQ fluorescence;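 active = mean normalized replicate activity at least 40 and at least half of replicates scoring 40 or more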;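 note: inhibitors cause a drop in the FAM fluorescence signal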
# SR-BI DiI-HDL act – activators of SR-BI mediated DiI-HDL uptake, primary screen, ldlA[mSR-BI] CHO cells, DiI fluorescence; 320,000 compounds, 0.096% hits; activation, % at 12.5 µM; 3 h; 100 = double the neutral-control signal;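 active = mean replicate activation of at least 60% and every replicate at or above 60%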
#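 Material – SR-BI-overexpressing, LDLR-lacking CHO cells · Medium – BSA-supplemented, HEPES-buffered Ham's F12, pH 7.4 · Doses – single concentration · Times – compound with DiI-HDL co-incubation, 3 h at 37 °C · Measured by – bottom-read fluorescence, 550/595 nm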
# S100A4 MyoIIA – inhibitors of S100A4-myosin IIA peptide binding, primary screen, biochemical, fluorescence polarization, TAMRA-MyoIIA peptide. Protein S100-A4 (Homo sapiens), P26447. inhibition, % at 10.7 µM. 360,000 compounds, 0.14% hits;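 active = mean inhibition of at least 70% across replicates, with every replicate also reaching that level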
# Target sequence (P26447 whole entry, looked up): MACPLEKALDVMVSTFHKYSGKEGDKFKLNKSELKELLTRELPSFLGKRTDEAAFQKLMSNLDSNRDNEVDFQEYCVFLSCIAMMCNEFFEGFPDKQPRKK
#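 Material: S100A4 monomer protein | Medium: HEPES pH 7.2 with CaCl2, KCl, NaCl, DTT, Triton | Reagent: Labelled myosin peptide probe, 5 nM | Doses: One dose per compound | Times: 5 min incubation before reading | Benchmarks: Neutral control DMSO, positive control TFP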
# dFosB act-1 – activators of delta FosB homodimer, primary screen, biochemical, fluorescence polarization, TAMRA-CDK5 oligo, single point; purified delta FosB; percent of positive-control signal above neutral wells; 340,000 compounds, 0.99% hits; AID 493131, 2011; activation, % at 25 µM; Protein FosB (Mus musculus), P13346;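 active = mean activation above about 17%, with every replicate also reaching it, limit read from the data, passing the limit was not always enough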
# Target sequence (P13346 whole entry, looked up): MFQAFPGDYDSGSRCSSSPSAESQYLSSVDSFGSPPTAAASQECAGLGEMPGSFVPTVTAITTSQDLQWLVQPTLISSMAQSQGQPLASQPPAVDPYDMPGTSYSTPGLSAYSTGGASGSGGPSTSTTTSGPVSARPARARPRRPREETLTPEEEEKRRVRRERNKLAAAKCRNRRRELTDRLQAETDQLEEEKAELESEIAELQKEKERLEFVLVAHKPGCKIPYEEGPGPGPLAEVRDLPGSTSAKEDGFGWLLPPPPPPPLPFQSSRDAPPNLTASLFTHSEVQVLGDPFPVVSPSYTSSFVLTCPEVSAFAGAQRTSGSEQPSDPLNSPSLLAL
# SR-BI HDL uptake – inhibitors of SR-BI mediated HDL lipid uptake, primary screen, ldlA[mSR-BI] cells, fluorescence, single point. Scavenger receptor class B member 1 (Mus musculus), Q61009. 320,000 compounds, 0.96% hits. inhibition, % at 12.5 µM. ldlA[mSR-BI] CHO cells, DiI-HDL uptake fluorescence, 3 h;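 active = mean replicate inhibition of at least 70% and a set share of replicates each scoring 70 or more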
# dFosB act-2 – activators of mouse delta FosB DNA binding, confirmation, biochemical, fluorescence polarization, TAMRA-CDK5 oligo, cherry-picked samples; shares compounds with dFosB act-1; purified delta FosB; normalised: neutral wells 0, positive control 100; activation, % at 24.9 µM; 2,400 tested, under 10 active;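 active = highest replicate activation at or above 34% and every replicate reaching that threshold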;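 note: higher polarization means more probe DNA bound by delta FosB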
# Hits are given with their value; – = inactive; · = no result given.
SMILES,PvdQ inh,RAD54 branch,SR-BI DiI-HDL act,S100A4 MyoIIA,dFosB act-1,SR-BI HDL uptake,dFosB act-2
CCC(=O)NC(=S)Nc1ccc2oc(-c3ccc(OC)cc3)nc2c1,–,·,–,–,40,–,–
COc1ccc(NC(=O)Cn2nnc(C(=O)Nc3ccccc3C)c2N)cc1,–,·,–,–,–,–,·
O=C(NNC(=O)c1csc(N2CCOCC2)n1)c1ccc(Cl)nc1,–,–,–,–,–,–,·
COc1ccc(S(=O)(=O)N[C@@H]2C=C[C@@H](CC(=O)NCCc3ccncc3)O[C@@H]2CO)cc1,·,–,·,–,·,·,·
C[C@H](CO)N1C[C@H](C)[C@H](CN(C)C(=O)Nc2ccc(F)cc2)Oc2ccc(NC(=O)Nc3ccc4c(c3)OCO4)cc2C1=O,·,–,·,·,·,·,·
O=C(Nc1ccc(CN2CCOCC2)cc1)c1ccc(Br)o1,–,–,·,–,–,·,·
CCOc1ccc2nc(NC(=O)c3ccc(S(=O)(=O)N4CCOCC4)cc3)sc2c1,–,–,–,·,–,–,·
O=C(CN1C(=O)/C(=C/c2ccc(C(F)(F)F)cc2)Sc2ccccc21)NCCCN1CCOCC1,–,–,–,–,25.1,–,–
Cc1cc(C)c2oc(C(=O)NCCc3ccc(S(N)(=O)=O)cc3)cc(=O)c2c1,–,–,·,–,41,·,–
COc1ccc(NC(=O)Cn2ncn3nc(-c4ccc(OC)cc4)cc3c2=O)cc1,–,–,–,–,63,–,–
O=C(NNC(=O)c1ccc(Cl)s1)c1csc(N2CCOCC2)n1,–,·,–,–,21.3,–,–
NS(=O)(=O)c1ccc(CCNC(=O)C2CCC(Cn3c(=S)[nH]c4ccccc4c3=O)CC2)cc1 (stereo unspecified),–,·,–,–,18,–,–
COc1ccc(NC(=O)Nc2ccc3c(c2)C(=O)N([C@H](C)CO)C[C@H](C)[C@@H](CN(C)Cc2ccc(Oc4ccccc4)cc2)O3)cc1,·,–,·,–,·,·,·
C[C@H](CO)N1C[C@H](C)[C@@H](CN(C)C(=O)C2CCCCC2)Oc2ncc(-c3ccccc3)cc2C1=O,·,–,·,–,·,·,·
COCC(=O)N(C)C[C@H]1Oc2ncc(-c3ccccc3F)cc2C(=O)N([C@@H](C)CO)C[C@@H]1C,·,–,·,·,·,·,·
CCCCC(C(=O)NC1CCCC1)N(C(=O)c1snc(C(N)=O)c1N)c1ccc(OCC)cc1 (stereo unspecified),–,–,·,–,–,·,·
CCOc1ccccc1NC(=O)Cn1nnc(C(=O)NCc2ccco2)c1N,–,–,–,·,28,–,–
COc1ccc(NC(=O)C2CCN(c3nc(-c4ccc(OC)cc4)no3)CC2)cc1,–,–,–,–,29,–,–
Cc1cccc(-c2nsc(SCC(=O)Nc3ccc4c(c3)OCO4)n2)c1,–,·,–,·,20,–,–
CCOC(=O)c1c(N)sc2c(OCC)c(Br)ccc12,–,–,–,–,–,–,·
COc1cc2ccccc2cc1C(=O)N(CCN(C)C)c1nc2c(F)cc(F)cc2s1,–,–,–,–,35,–,–
O=C(C[C@@H]1CC[C@@H]2[C@H](COC[C@@H](O)CN2Cc2cccc(-c3ccncc3)c2)O1)N1CCOCC1,·,–,·,–,·,·,·
